Measured values from ChEMBL document CHEMBL4414550, “Binding of Monovalent and Bivalent Ligands by Transthyretin Causes Different Short- and Long-Distance Conformational Changes” (J Med Chem, 2019).
Calls of active or inactive are those of the source. The rule behind the calls is not given here.

Key:
[1] = target: Transthyretin (Homo sapiens) (UniProt P02766); experiment: Binding affinity to wild-type TTR (unknown origin) assessed as induction of chemical shift perturbation at A120 residue at 1:1 ratio of compound to protein by 2D TROSY [1H-15N] spectroscopy
Summary of the method: (§1)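 50 μM TTR in 600 μL titrated with ligand from 10 mM stocks in DMSO-d6 (up to 6 μL; at most 1% v/v DMSO-d6). 2D [1H,15N] TROSY spectra recorded at ligand/protein ratios 0, 0.5, 1.0, 1.5 and 2.0 for the monovalent ligand and 0, 0.5 and 1.0 for the bivalent ligand. Per-residue amide shifts were expressed as a combined chemical shift change in ppm.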

[2] = target: Transthyretin (Homo sapiens) (UniProt P02766); experiment: Binding affinity to His6-tagged wild-type TTR (unknown origin) expressed in Escherichia coli BL21 star (DE3) at 0.5:1 ratio of test compound to protein by 2D TROSY [1H-15N] spectroscopy; summary of the method: as §1
[3] = target: Transthyretin (Homo sapiens) (UniProt P02766); experiment: Binding affinity to wild-type TTR (unknown origin) assessed as induction of chemical shift at H90 residue at 1:1 ratio of compound to protein by 2D TROSY [1H-15N] spectroscopy; summary of the method: as §1
[4] = target: Transthyretin (Homo sapiens) (UniProt P02766); experiment: Binding affinity to wild-type TTR (unknown origin) assessed as increase in bound resonance at L55 residue at 0.5:1 to 1:1 ratio of compound to protein by 2D TROSY [1H-15N] spectroscopy; summary of the method: as §1
[5] = target: Transthyretin (Homo sapiens) (UniProt P02766); experiment: Binding affinity to His6-tagged wild-type TTR (unknown origin) expressed in Escherichia coli BL21 star (DE3) assessed as assignment of protein resonance by TROSY [1H-13C-15N] HNCA spectroscopy
Summary of the method: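 3D HNCA spectra of TTR acquired in the presence of ligand to confirm the backbone resonance assignment. The assignment was made de novo from TROSY multidimensional experiments at 310 K, pH 7.0 and 7.4.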

[6] = target: Transthyretin (Homo sapiens) (UniProt P02766); experiment: Binding affinity to wild-type TTR (unknown origin) assessed as induction of chemical shift at A19 residue at 0.6:1 to 1:1 ratio of compound to protein by 2D TROSY [1H-15N] spectroscopy; summary of the method: as §1
[7] = target: Transthyretin (Homo sapiens) (UniProt P02766); experiment: Binding affinity to wild-type TTR (unknown origin) assessed as induction of chemical shift perturbation at V93 residue at 1:1 ratio of compound to protein by 2D TROSY [1H-15N] spectroscopy; summary of the method: as §1
[8] = target: Transthyretin (Homo sapiens) (UniProt P02766); experiment: Binding affinity to wild-type TTR (unknown origin) assessed as induction of chemical shift at G22 residue at 0.6:1 to 1:1 ratio of compound to protein by 2D TROSY [1H-15N] spectroscopy; summary of the method: as §1
[9] = target: Transthyretin (Homo sapiens) (UniProt P02766); experiment: Binding affinity to wild-type TTR (unknown origin) assessed as chemical shift perturbation at protein dimer-dimer interface at 1:1 ratio of compound to protein by 2D TROSY [1H-15N] spectroscopy; summary of the method: as §1
[10] = target: Transthyretin (Homo sapiens) (UniProt P02766); experiment: Binding affinity to wild-type TTR (unknown origin) assessed as formation of hydrogen bond between A25 and T49 at 1:1 ratio of compound to protein by 2D TROSY [1H-15N] spectroscopy
[11] = target: Transthyretin (Homo sapiens) (UniProt P02766); experiment: Binding affinity to wild-type TTR (unknown origin) assessed as induction of chemical shift at L110 residue at 0.6:1 to 1:1 ratio of compound to protein by 2D TROSY [1H-15N] spectroscopy; summary of the method: as §1
[12] = target: Transthyretin (Homo sapiens) (UniProt P02766); experiment: Binding affinity to wild-type TTR (unknown origin) assessed as induction of chemical shift at L17 residue at 0.6:1 to 1:1 ratio of compound to protein by 2D TROSY [1H-15N] spectroscopy; summary of the method: as §1
[13] = target: Transthyretin (Homo sapiens) (UniProt P02766); experiment: Binding affinity to wild-type TTR (unknown origin) assessed as induction of chemical shift at R21 residue at 0.6:1 to 1:1 ratio of compound to protein by 2D TROSY [1H-15N] spectroscopy; summary of the method: as §1
[14] = target: Transthyretin (Homo sapiens) (UniProt P02766); experiment: Binding affinity to wild-type TTR (unknown origin) assessed as induction of chemical shift at S117 residue at 0.6:1 to 1:1 ratio of compound to protein by 2D TROSY [1H-15N] spectroscopy; summary of the method: as §1
[15] = target: Transthyretin (Homo sapiens) (UniProt P02766); experiment: Binding affinity to wild-type TTR (unknown origin) assessed as induction of chemical shift at E92 residue at 0.6:1 to 1:1 ratio of compound to protein by 2D TROSY [1H-15N] spectroscopy; summary of the method: as §1
[16] = target: Transthyretin (Homo sapiens) (UniProt P02766); experiment: Binding affinity to wild-type TTR (unknown origin) assessed as induction of chemical shift at A109 residue at 0.6:1 to 1:1 ratio of compound to protein by 2D TROSY [1H-15N] spectroscopy; summary of the method: as §1
[17] = target: Transthyretin (Homo sapiens) (UniProt P02766); experiment: Binding affinity to wild-type TTR (unknown origin) assessed as chemical shift perturbation at EH1 loops at 1:1 ratio of compound to protein by 2D TROSY [1H-15N] spectroscopy; summary of the method: as §1
[18] = target: Transthyretin (Homo sapiens) (UniProt P02766); experiment: Binding affinity to wild-type TTR (unknown origin) assessed as induction of chemical shift at E72 residue at 0.6:1 to 1:1 ratio of compound to protein by 2D TROSY [1H-15N] spectroscopy; summary of the method: as §1
[19] = target: Transthyretin (Homo sapiens) (UniProt P02766); experiment: Binding affinity to His6-tagged wild-type TTR (unknown origin) expressed in Escherichia coli BL21 star (DE3) at 1:1 ratio of test compound to protein by 2D TROSY [1H-15N] spectroscopy; summary of the method: as §1
[20] = target: Transthyretin (Homo sapiens) (UniProt P02766); experiment: Binding affinity to wild-type TTR (unknown origin) assessed as chemical shift perturbation at CD loops at 1:1 ratio of compound to protein by 2D TROSY [1H-15N] spectroscopy; summary of the method: as §1
[21] = target: Transthyretin (Homo sapiens) (UniProt P02766); experiment: Binding affinity to wild-type TTR (unknown origin) assessed as induction of chemical shift at T118 residue at 0.6:1 to 1:1 ratio of compound to protein by 2D TROSY [1H-15N] spectroscopy; summary of the method: as §1
[22] = target: Transthyretin (Homo sapiens) (UniProt P02766); experiment: Binding affinity to wild-type TTR (unknown origin) assessed as chemical shift perturbation at H1 helix at 1:1 ratio of compound to protein by 2D TROSY [1H-15N] spectroscopy; summary of the method: as §1
[23] = target: Transthyretin (Homo sapiens) (UniProt P02766); experiment: Binding affinity to wild-type TTR (unknown origin) assessed as induction of chemical shift at T96 residue at 0.6:1 to 2:1 ratio of compound to protein by 2D TROSY [1H-15N] spectroscopy; conditions: in the assay text read “0.6:1 to 1:1 ratio” for “0.6:1 to 2:1 ratio”; summary of the method: as §1
[24] = target: Transthyretin (Homo sapiens) (UniProt P02766); experiment: Binding affinity to wild-type TTR (unknown origin) assessed as induction of chemical shift at H88 residue at 0.6:1 to 1:1 ratio of compound to protein by 2D TROSY [1H-15N] spectroscopy; summary of the method: as §1
[25] = target: Transthyretin (Homo sapiens) (UniProt P02766); experiment: Binding affinity to wild-type TTR (unknown origin) assessed as induction of chemical shift at L58 residue at 0.6:1 to 1:1 ratio of compound to protein by 2D TROSY [1H-15N] spectroscopy; summary of the method: as §1
[26] = target: Transthyretin (Homo sapiens) (UniProt P02766); experiment: Binding affinity to wild-type TTR (unknown origin) assessed as induction of chemical shift at Y114 residue at 0.6:1 to 1:1 ratio of compound to protein by 2D TROSY [1H-15N] spectroscopy; summary of the method: as §1
[27] = target: Transthyretin (Homo sapiens) (UniProt P02766); experiment: Binding affinity to wild-type TTR (unknown origin) assessed as chemical shift perturbation at K9 residue at 1:1 ratio of compound to protein by 2D TROSY [1H-15N] spectroscopy; summary of the method: as §1
[28] = target: Transthyretin (Homo sapiens) (UniProt P02766); experiment: Binding affinity to wild-type TTR (unknown origin) assessed as chemical shift perturbation at DE loops at 1:1 ratio of compound to protein by 2D TROSY [1H-15N] spectroscopy; summary of the method: as §1
[29] = target: Transthyretin (Homo sapiens) (UniProt P02766); experiment: Binding affinity to wild-type TTR (unknown origin) assessed as induction of chemical shift at A108 residue at 0.6:1 to 1:1 ratio of compound to protein by 2D TROSY [1H-15N] spectroscopy; summary of the method: as §1

O=C(O)c1ccc2nc(-c3cc(Cl)cc(Cl)c3)oc2c1
Activity [1]: Active
Activity [2]: Active
Activity [3]: Active
Activity [4]: Active
Activity [5]: Active

O=C(O)c1ccccc1Nc1cc(Cl)c(OCCCCCCCOc2c(Cl)cc(Nc3ccccc3C(=O)O)cc2Cl)c(Cl)c1
Activity [6]: inactive
Activity [7]: Active
Activity [8]: inactive
Activity [9]: Active
Activity [10]: Active
Activity [11]: inactive
Activity [1]: Active
Activity [12]: inactive
Activity [13]: inactive
Activity [14]: inactive
Activity [2]: Active
Activity [15]: inactive
Activity [16]: inactive
Activity [17]: Active
Activity [3]: Active
Activity [4]: Active
Activity [18]: Active
Activity [19]: Active
Activity [20]: Active
Activity [21]: inactive
Activity [22]: Active
Activity [23]: inactive
Activity [24]: inactive
Activity [25]: inactive
Activity [26]: inactive
Activity [27]: Active
Activity [28]: Active
Activity [29]: inactive
Activity [5]: Active
